Experiments:
Cavia porcellus [1] = species on record: Cavia porcellus; assay: Compound was tested for inhibition of potassium ion uptake in guinea pig cerebrocortical slices at concentration of (10e-9) M; assay type: functional
Cavia porcellus [2] = species on record: Cavia porcellus; assay: Compound was tested for inhibition of chloride ion uptake in guinea pig cerebrocortical slices at concentration of (10e-12) M; assay type: functional
Outline: (§1)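 Slices were incubated 60 min at 22 °C in 27 mM K+ medium with 5 mM HCO3- added for the last 40 min, with the compound present throughout. Slices were then filtered off, reweighed and homogenized (10% w/v) in 1 N perchloric acid. The supernatant was assayed for electrolytes, expressed as µmol/g initial wet weight. Two-tailed t-test versus 27 K + HCO3-.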

Rattus norvegicus [3] = species on record: Rattus norvegicus; assay: Compound was tested for inhibition of chloride ion uptake in rat cerebrocortical slices at concentration of (10e-3) M; assay type: functional; outline: as §1
Felis catus [4] = species on record: Felis catus; assay: Compound was tested for inhibition of HCO3- dependent swelling of cat cerebrocortical slices at concentration of (10e-7) M; assay type: functional
Outline: (§2)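 Cerebrocortical slices were weighed and incubated in Warburg flasks at 22 °C in medium of KCl 27, NaCl 100, glucose 10 and KH2PO4 1.2 mmol/L (27 mM K+ HEPES). HCO3- (5 mM) was added from the side arm for the final 40 min, and the compound was present throughout the 60 min. Swelling = (final − initial wet weight)/initial wet weight × 100. Two-tailed t-test versus 27 K + HCO3-.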

Rattus norvegicus [5] = species on record: Rattus norvegicus; assay: Compound was tested for inhibition of sodium ion uptake in rat cerebrocortical slices at concentration of (10e-6) M; assay type: functional
Cavia porcellus [6] = species on record: Cavia porcellus; assay: Compound was tested for inhibition of HCO3- dependent swelling of guinea pig cerebrocortical slices at concentration of (10e-7) M; assay type: functional; outline: as §2
Felis catus [7] = species on record: Felis catus; assay: Compound was tested for inhibition of K+ ion uptake in cat cerebrocortical slices at concentration of (10e-12) M; assay type: functional; outline: as §1
Cavia porcellus [8] = species on record: Cavia porcellus; assay: Compound was tested for inhibition of chloride ion uptake in guinea pig cerebrocortical slices at concentration of (10e-9) M; assay type: functional; outline: as §1
Rattus norvegicus [9] = species on record: Rattus norvegicus; assay: Compound was tested for inhibition of HCO3- dependent swelling of rat cerebrocortical slices at concentration of (10e-6) M; assay type: functional; outline: as §2
Cavia porcellus [10] = species on record: Cavia porcellus; assay: Compound was tested for inhibition of potassium ion uptake in guinea pig cerebrocortical slices at concentration of (10e-11) M; assay type: functional; outline: as §1
Rattus norvegicus [11] = species on record: Rattus norvegicus; assay: Compound was tested for inhibition of HCO3- dependent swelling of rat cerebrocortical slices at concentration of (10e-8) M; assay type: functional; outline: as §2
Felis catus [12] = species on record: Felis catus; assay: Compound was tested for inhibition of chloride ion uptake in cat cerebrocortical slices at concentration of (10e-12) M; assay type: functional; outline: as §1
Rattus norvegicus [13] = species on record: Rattus norvegicus; assay: Compound was tested for inhibition of potassium ion uptake in rat cerebrocortical slices at concentration of (10e-3) M; assay type: functional
Cavia porcellus [14] = species on record: Cavia porcellus; assay: Compound was tested for inhibition of HCO3- dependent swelling of guinea pig cerebrocortical slices at concentration of (10e-9) M; assay type: functional; outline: as §2
Felis catus [15] = species on record: Felis catus; assay: Compound was tested for inhibition of K+ ion uptake in cat cerebrocortical slices at concentration of (10e-11) M; assay type: functional; outline: as §1
Felis catus [16] = species on record: Felis catus; assay: In vitro concentration required for 50% inhibition of swelling of cat cerebrocortical slices; assay type: functional; conditions: read-out: I50
Outline: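 Cat cortical slices were weighed and incubated 60 min at 22 °C in 27 mM K+ medium, with HCO3- added for the last 40 min and inhibitor present throughout. Swelling = (final − initial wet weight)/initial wet weight × 100. The HCO3−-dependent increment was taken as the target. I50 is the molarity giving 50% inhibition, read from the concentration–response curve.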

Cavia porcellus [17] = species on record: Cavia porcellus; assay: Compound was tested for inhibition of chloride ion uptake in guinea pig cerebrocortical slices at concentration of (10e-6) M; assay type: functional; outline: as §1
Cavia porcellus [18] = species on record: Cavia porcellus; assay: Compound was tested for inhibition of sodium ion uptake in guinea pig cerebrocortical slices at concentration of (10e-9) M; assay type: functional
Cavia porcellus [19] = species on record: Cavia porcellus; assay: Compound was tested for inhibition of sodium ion uptake in guinea pig cerebrocortical slices at concentration of (10e-10) M; assay type: functional
Felis catus [20] = species on record: Felis catus; assay: Compound was tested for inhibition of HCO3- dependent swelling of cat cerebrocortical slices at concentration of (10e-13) M; assay type: functional; outline: as §2
Cavia porcellus [21] = species on record: Cavia porcellus; assay: Compound was tested for inhibition of HCO3- dependent swelling of guinea pig cerebrocortical slices at concentration of (10e-8) M; assay type: functional; outline: as §2
Cavia porcellus [22] = species on record: Cavia porcellus; assay: Compound was tested for inhibition of chloride ion uptake in guinea pig cerebrocortical slices at concentration of (10e-8) M; assay type: functional; outline: as §1
Cavia porcellus [23] = species on record: Cavia porcellus; assay: Compound was tested for inhibition of HCO3- dependent swelling of guinea pig cerebrocortical slices at concentration of (10e-6) M; assay type: functional; outline: as §2
Felis catus [24] = assay: In vivo activity in the acceleration-deceleration head injury assay at dose of 10 mg/kg; 15/19
Felis catus [25] = species on record: Felis catus; assay: Compound was tested for inhibition of HCO3- dependent swelling of cat cerebrocortical slices at concentration of (10e-11) M; assay type: functional; outline: as §2
Cavia porcellus [26] = species on record: Cavia porcellus; assay: Compound was tested for inhibition of sodium ion uptake in guinea pig cerebrocortical slices at concentration of (10e-7) M; assay type: functional
Cavia porcellus [27] = species on record: Cavia porcellus; assay: Compound was tested for inhibition of potassium ion uptake in guinea pig cerebrocortical slices at concentration of (10e-10) M; assay type: functional; outline: as §1
Felis catus [28] = species on record: Felis catus; assay: Compound was tested for inhibition of chloride ion uptake in cat cerebrocortical slices at concentration of (10e-13) M; assay type: functional; outline: as §1
Felis catus [29] = species on record: Felis catus; assay: Compound was tested for inhibition of chloride ion uptake in cat cerebrocortical slices at concentration of (10e-7) M; assay type: functional; outline: as §1
Rattus norvegicus [30] = species on record: Rattus norvegicus; assay: Compound was tested for inhibition of potassium ion uptake in rat cerebrocortical slices at concentration of (10e-6) M; assay type: functional
Cavia porcellus [31] = species on record: Cavia porcellus; assay: Compound was tested for inhibition of potassium ion uptake in guinea pig cerebrocortical slices at concentration of (10e-8) M; assay type: functional; outline: as §1
Felis catus [32] = species on record: Felis catus; assay: Compound was tested for inhibition of sodium ion uptake in cat cerebrocortical slices at concentration of (10e-12) M; assay type: functional
Felis catus [33] = species on record: Felis catus; assay: Compound was tested for inhibition of K+ ion uptake in cat cerebrocortical slices at concentration of (10e-9) M; assay type: functional; outline: as §1
Rattus norvegicus [34] = species on record: Rattus norvegicus; assay: Compound was tested for inhibition of potassium ion uptake in rat cerebrocortical slices at concentration of (10e-4) M; assay type: functional
Felis catus [35] = species on record: Felis catus; assay: Compound was tested for inhibition of sodium ion uptake in cat cerebrocortical slices at concentration of (10e-10) M; assay type: functional
Cavia porcellus [36] = species on record: Cavia porcellus; assay: Compound was tested for inhibition of chloride ion uptake in guinea pig cerebrocortical slices at concentration of (10e-10) M; assay type: functional; outline: as §1
Felis catus [37] = species on record: Felis catus; assay: Compound was tested for inhibition of HCO3- dependent swelling of cat cerebrocortical slices at concentration of (10e-9) M; assay type: functional; outline: as §2
Felis catus [38] = species on record: Felis catus; assay: Compound was tested for inhibition of chloride ion uptake in cat cerebrocortical slices at concentration of (10e-8) M; assay type: functional; outline: as §1
Felis catus [39] = assay: In vivo activity in the acceleration-deceleration head injury assay at dose of 10 mg/kg; 6/16
Cavia porcellus [40] = species on record: Cavia porcellus; assay: Compound was tested for inhibition of chloride ion uptake in guinea pig cerebrocortical slices at concentration of (10e-7) M; assay type: functional; outline: as §1
Rattus norvegicus [41] = species on record: Rattus norvegicus; assay: Compound was tested for inhibition of sodium ion uptake in rat cerebrocortical slices at concentration of (10e-4) M; assay type: functional
Felis catus [42] = species on record: Felis catus; assay: Compound was tested for inhibition of chloride ion uptake in cat cerebrocortical slices at concentration of (10e-9) M; assay type: functional; outline: as §1
Felis catus [43] = species on record: Felis catus; assay: Compound was tested for inhibition of sodium ion uptake in cat cerebrocortical slices at concentration of (10e-8) M; assay type: functional

CCCC12CCC(=O)C=C1c1c(cc(OCC(=O)O)c(Cl)c1Cl)C2 (single isomer, unassigned; (+))
Activity (Cavia porcellus [1]): 95.9 | Activity (Cavia porcellus [2]): 100.5 | Activity (Rattus norvegicus [3]): 106.3 | Swelling (Felis catus [4]): 20% | Activity (Rattus norvegicus [5]): 127 | Swelling (Cavia porcellus [6]): 26.4% | Activity (Felis catus [7]): 90.9 | Activity (Cavia porcellus [8]): 105.2 | Swelling (Rattus norvegicus [9]): 22.7% | Activity (Cavia porcellus [10]): 88.9 | Swelling (Rattus norvegicus [11]): 20.9% | Activity (Felis catus [12]): 90.5 | Activity (Rattus norvegicus [13]): 60.2 | Swelling (Cavia porcellus [14]): 26.2% | Activity (Felis catus [15]): 88.8 | IC50 (Felis catus [16]): 0.02 nM | Activity (Cavia porcellus [17]): 103.8 | Activity (Cavia porcellus [18]): 110 | Activity (Cavia porcellus [19]): 108.3 | Swelling (Felis catus [20]): 27.3% | Swelling (Cavia porcellus [21]): 24.4% | Activity (Cavia porcellus [22]): 103.8 | Swelling (Cavia porcellus [23]): 26.8% | Deaths (Felis catus [24]): 15 | Swelling (Felis catus [25]): 19.1% | Activity (Cavia porcellus [26]): 125.4 | Activity (Cavia porcellus [27]): 101.3 | Activity (Felis catus [28]): 98.5 | Activity (Felis catus [29]): 86.9 | Activity (Rattus norvegicus [30]): 71.9 | Activity (Cavia porcellus [31]): 90.8 | Activity (Felis catus [32]): 96.4 | Activity (Felis catus [33]): 86 | Activity (Rattus norvegicus [34]): 73.7 | Activity (Felis catus [35]): 86.9 | Activity (Cavia porcellus [36]): 101.4 | Swelling (Felis catus [37]): 18.3% | Activity (Felis catus [38]): 89.1 | Deaths (Felis catus [39]): 6 | Activity (Cavia porcellus [40]): 115.4 | Activity (Rattus norvegicus [41]): 112.1 | Activity (Felis catus [42]): 89.3 | Activity (Felis catus [43]): 87.2
